Laboratory results as given in ChEMBL document CHEMBL3808344, “Design and synthesis of novel benzoxazole analogs as Aurora B kinase inhibitors” (Bioorg Med Chem Lett, 2016).
Calls of active or inactive are those of the source. The rule behind the calls is not given here.

Tests used:
Aurora kinase B [1] = target: T1, Aurora kinase B (Homo sapiens, UniProt Q96GD4); experiment: Inhibition of Aurora B (unknown origin) using myelin protein as substrate assessed as ADP generation at 10 uM after 60 mins by ADP-glo assay relative to staurosporine
T1 sequence (Q96GD4 whole entry): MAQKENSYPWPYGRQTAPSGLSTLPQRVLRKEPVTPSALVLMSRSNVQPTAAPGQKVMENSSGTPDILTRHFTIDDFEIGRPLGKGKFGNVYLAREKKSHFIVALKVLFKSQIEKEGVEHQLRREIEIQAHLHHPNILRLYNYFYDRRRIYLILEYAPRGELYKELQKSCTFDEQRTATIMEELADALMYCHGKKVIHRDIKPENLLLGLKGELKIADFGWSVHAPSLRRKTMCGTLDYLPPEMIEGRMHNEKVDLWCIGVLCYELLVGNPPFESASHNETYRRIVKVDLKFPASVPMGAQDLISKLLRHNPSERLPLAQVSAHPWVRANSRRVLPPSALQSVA
Procedure, shortened: (§1)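 Aurora A and Aurora B activity read by ADP-Glo, measuring ADP formed from ATP during the kinase reaction. Compounds tested at 10 μM. Inhibition expressed as percentage relative to the staurosporine positive control.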

[2] = target: T2, Aurora kinase A (Homo sapiens) (UniProt O14965); experiment: Inhibition of Aurora A (unknown origin) using myelin protein as substrate assessed as ADP generation at 10 uM after 60 mins by ADP-glo assay relative to staurosporine; procedure, shortened: as §1
T2 sequence (whole entry): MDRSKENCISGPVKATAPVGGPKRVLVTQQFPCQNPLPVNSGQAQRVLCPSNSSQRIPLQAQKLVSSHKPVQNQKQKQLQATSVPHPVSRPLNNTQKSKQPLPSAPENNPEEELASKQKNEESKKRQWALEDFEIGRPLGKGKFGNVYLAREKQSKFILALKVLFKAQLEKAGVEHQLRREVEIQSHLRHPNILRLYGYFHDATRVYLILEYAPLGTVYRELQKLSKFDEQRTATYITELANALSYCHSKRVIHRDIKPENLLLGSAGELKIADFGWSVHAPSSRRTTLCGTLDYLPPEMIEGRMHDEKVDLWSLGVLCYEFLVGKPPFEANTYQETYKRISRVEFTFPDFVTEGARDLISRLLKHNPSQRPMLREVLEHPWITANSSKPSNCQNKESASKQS

Aurora kinase B [3] = target: T1, Aurora kinase B; experiment: Inhibition of Aurora B (unknown origin) using myelin protein as substrate assessed as ADP generation after 60 mins by ADP-glo assay
ACHN = experiment: Cytotoxicity against human ACHN cells assessed as reduction in cell growth after 48 hrs by SRB assay; type: functional
[4] = Cytotoxicity against human PC3 cells assessed as reduction in cell growth after 48 hrs by SRB assay; type: functional; settings: PC-3, 48 h
NCI-H23 = experiment: Cytotoxicity against human NCI-H23 cells assessed as reduction in cell growth after 48 hrs by SRB assay; type: functional; settings: NCI-H23, 48 h
MDA-MB-231 = experiment: Cytotoxicity against human MDA-MB-231 cells assessed as reduction in cell growth after 48 hrs by SRB assay; type: functional; settings: MDA-MB-231, 48 h
PC-3 = experiment: Antitumor activity against human PC3 cells xenografted in nu/nu BALB/c mouse assessed as tumor growth inhibition at 50 mg/kg, po administered qd for 16 days relative to control; type: functional, organism-based
Procedure, shortened: (§2)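 PC-3 prostate tumours grown as xenografts in nude mice. Dosed orally at 50 mg/kg once daily for 16 days; vehicle was 10% dimethylacetamide plus 10% Tween 80 in water. Tumour volume measured every two or three days, tumours weighed after harvest on day 16, and body weight followed throughout. Treated groups compared with vehicle by Student's t-test.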

Mus musculus = experiment: Toxicity in nu/nu BALB/c mouse xenografted with human PC3 cells assessed as loss in body weight at 50 mg/kg, po administered qd for 16 days measured during compound dosing; type: organism-based, PC-3; settings: in vivo, 384 h; procedure, shortened: as §2
[5] = Cytotoxicity against human HCT15 cells assessed as reduction in cell growth after 48 hrs by SRB assay; type: functional; settings: HCT-15, 48 h
[6] = Cytotoxicity against human NUGC3 cells assessed as reduction in cell growth after 48 hrs by SRB assay; type: functional; settings: NUGC-3, 48 h

Row | Structure (SMILES) | inhibition (Aurora kinase B [1]) | inhibition [2] | other results
1 | O=C(Nc1ccc(CNc2nc3ccc(OCCN4CCOCC4)cc3o2)cc1)Nc1cccc(Cl)c1 | 58% | 13% | 
2 | O=C(Nc1ccc(COc2ccc3nc(NCCN4CCOCC4)oc3c2)cc1)Nc1ccc(Cl)c(Cl)c1 | 70% | 2% | IC50 (Aurora kinase B [3]): 49.4 µM
3 | O=C(Nc1ccccc1)Nc1cccc(COc2ccc3nc(NCCN4CCOCC4)oc3c2)c1 | 80% | 1% | 
4 | O=C(Nc1ccc(F)cc1)Nc1ccc(CNc2nc3ccc(OCCN4CCOCC4)cc3o2)cc1 | 34% | inactive | 
5 | O=C(Nc1cccc(Cl)c1)Nc1cccc(CNc2nc3ccc(OCCN4CCOCC4)cc3o2)c1 | inactive |  | 
6 | O=C(Nc1ccc(CNc2nc3ccc(OCCN4CCOCC4)cc3o2)cc1)Nc1ccc(Cl)cc1Cl | 86% | 8% | IC50 (Aurora kinase B [3]): 0.7 µM
7 | O=C(Nc1ccc(Br)cc1)Nc1ccc(COc2ccc3oc(NCCN4CCOCC4)nc3c2)cc1 | 74% | 3% | 
8 | O=C(Nc1ccc(Br)cc1)Nc1ccc(CNc2nc3ccc(OCCN4CCOCC4)cc3o2)cc1 | 69% | inactive | 
9 | O=C(Nc1ccc(Cl)cc1)Nc1cccc(CNc2nc3ccc(OCCN4CCOCC4)cc3o2)c1 | 45% | 8% | 
10 | O=C(Nc1ccc(CNc2nc3ccc(OCCN4CCOCC4)cc3o2)cc1)c1ccccc1 | 21% |  | 
11 | O=C(Nc1ccccc1)Nc1cccc(CNc2nc3ccc(OCCN4CCOCC4)cc3o2)c1 | 30% |  | 
12 | O=C(Nc1ccc(Br)cc1)Nc1ccc(COc2ccc3nc(NCCN4CCOCC4)oc3c2)cc1 | 55% | inactive | 
13 | O=C(Nc1ccc(Cl)cc1)Nc1ccc(CNc2nc3ccc(OCCN4CCOCC4)cc3o2)cc1 | 66% | 5% | GI50 (ACHN): 2.2 µM; GI50 [4]: 6.2 µM; GI50 (NCI-H23): 4 µM; GI50 (MDA-MB-231): 7.6 µM; GI50 [5]: 4.8 µM; GI50 [6]: 5.5 µM; IC50 (Aurora kinase B [3]): 10.2 µM
14 | COc1ccc(NC(=O)Nc2ccc(CNc3nc4ccc(OCCN5CCOCC5)cc4o3)cc2)cc1 | 76% | 10% | 
15 | O=C(Nc1ccc(CNc2nc3ccc(OCCN4CCOCC4)cc3o2)cc1)Nc1cccc(F)c1 | 63% | 7% | 
16 | O=C(Nc1ccc(Br)cc1)Nc1ccc(CNc2nc3cc(OCCN4CCOCC4)ccc3o2)cc1 | 35% | -6% | 

The next lines start with results.

Row | inhibition (Aurora kinase B [1]) | inhibition [2] | Structure (SMILES) | other results
17 | 1% |  | O=C(Nc1cccc(CNc2nc3ccc(OCCN4CCOCC4)cc3o2)c1)c1ccccc1 | 
18 | 42% | 8% | O=C(Nc1ccc(Cl)cc1)Nc1ccc(CNc2nc3cc(OCCN4CCOCC4)ccc3o2)cc1 | 
19 | 37% | 4% | O=C(Nc1ccc(Cl)cc1)Nc1ccc(COc2ccc3oc(NCCN4CCOCC4)nc3c2)cc1 | 
20 | 65% | inactive | Cc1ccc(NC(=O)Nc2ccc(CNc3nc4ccc(OCCN5CCOCC5)cc4o3)cc2)cc1 | 
21 | 94% | inactive | O=C(Nc1ccc(Cl)cc1)Nc1ccc(COc2ccc3nc(NCCN4CCOCC4)oc3c2)cc1 | IC50 (Aurora kinase B [3]): 50.4 µM
22 | 88% | 24% | O=C(Nc1ccc(CNc2nc3ccc(OCCN4CCOCC4)cc3o2)cc1)Nc1ccc(Cl)c(Cl)c1 | GI50 (ACHN): 2.6 µM; GI50 [4]: 4.8 µM; GI50 (NCI-H23): 3.4 µM; GI50 (MDA-MB-231): 5 µM; TGI (PC-3): Active; Activity (Mus musculus): Non-toxic; GI50 [5]: 3 µM; GI50 [6]: 8.4 µM; IC50 (Aurora kinase B [3]): 0.6 µM
23 | inactive |  | O=C(Nc1ccccc1CNc1nc2ccc(OCCN3CCOCC3)cc2o1)c1ccccc1 | 
24 | 74% | 5% | O=C(Nc1ccc(COc2ccc3oc(NCCN4CCOCC4)nc3c2)cc1)Nc1ccc(Cl)c(Cl)c1 | 
25 | 40% | 15% | O=C(Nc1ccccc1)Nc1ccc(CNc2nc3ccc(OCCN4CCOCC4)cc3o2)cc1 | 
